Measurements as given in ChEMBL document CHEMBL4152188, “Design, synthesis and biological evaluation of C(4) substituted monobactams as antibacterial agents against multidrug-resistant Gram-negative bacteria” (Eur J Med Chem, 2018).
In brackets after ≈: the same amount, converted by molar mass.

Tests used:
Format in all cases: functional
[1] = tested on: Klebsiella pneumoniae; assay: Antibacterial activity against KPC-2 producing Klebsiella pneumoniae isolate 209735 after 18 hrs in presence of BPL by CLSI broth microdilution method; settings: isolate 209735, 18 h
Method in brief: (§1)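 CLSI broth microdilution against clinical isolates (ESBL E. coli, KPC-2 MDR K. pneumoniae, IMP-4 MDR P. aeruginosa; five per species). Iron limitation: Mueller-Hinton broth supplemented with 16 mg/liter 2,2'-bipyridyl to complex iron and induce iron uptake systems. Read-out: MIC.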

[2] = tested on: Klebsiella pneumoniae; assay: Antibacterial activity against KPC-2 producing Klebsiella pneumoniae isolate 212232 after 18 hrs by CLSI broth microdilution method; settings: isolate 212232, 18 h
[3] = tested on: Klebsiella pneumoniae; assay: Antibacterial activity against KPC-2 producing Klebsiella pneumoniae isolate 212423 after 18 hrs by CLSI broth microdilution method; settings: isolate 212423, 18 h
[4] = tested on: Pseudomonas aeruginosa; assay: Antibacterial activity against IMP-4 producing Pseudomonas aeruginosa isolate 207272 after 18 hrs in presence of BPL by CLSI broth microdilution method; settings: isolate 207272, 18 h; method in brief: as §1
[5] = tested on: Klebsiella pneumoniae; assay: Antibacterial activity against KPC-2 producing Klebsiella pneumoniae isolate 212229 after 18 hrs in presence of BPL by CLSI broth microdilution method; settings: isolate 212229, 18 h; method in brief: as §1
[6] = tested on: Escherichia coli; assay: Antibacterial activity against extended-spectrum beta-lactamase producing Escherichia coli isolate 208687 after 18 hrs in presence of BPL by CLSI broth microdilution method; settings: isolate 208687, 18 h; method in brief: as §1
[7] = tested on: Klebsiella pneumoniae; assay: Antibacterial activity against KPC-2 producing Klebsiella pneumoniae isolate 209632 after 18 hrs by CLSI broth microdilution method; settings: isolate 209632, 18 h
[8] = tested on: Escherichia coli; assay: Selectivity index, ratio of MIC for against extended-spectrum beta-lactamase producing Escherichia coli isolate 208687 to MIC for extended-spectrum beta-lactamase producing Escherichia coli isolate 208687 in presence of BPL
[9] = tested on: Klebsiella pneumoniae; assay: Antibacterial activity against KPC-2 producing Klebsiella pneumoniae isolate 212229 after 18 hrs by CLSI broth microdilution method; settings: isolate 212229, 18 h
[10] = tested on: Escherichia coli; assay: Antibacterial activity against extended-spectrum beta-lactamase producing Escherichia coli isolate 106342 after 18 hrs in presence of BPL by CLSI broth microdilution method; settings: isolate 106342, 18 h; method in brief: as §1
[11] = tested on: Klebsiella pneumoniae; assay: Antibacterial activity against KPC-2 producing Klebsiella pneumoniae isolate 212232 after 18 hrs in presence of BPL by CLSI broth microdilution method; settings: isolate 212232, 18 h; method in brief: as §1
[12] = tested on: Pseudomonas aeruginosa; assay: Selectivity index, ratio of MIC for against IMP-4 producing Pseudomonas aeruginosa isolate 207272 to MIC for against IMP-4 producing Pseudomonas aeruginosa isolate 207272 in presence of BPL
[13] = tested on: Pseudomonas aeruginosa; assay: Antibacterial activity against IMP-4 producing Pseudomonas aeruginosa isolate 209471 after 18 hrs in presence of BPL by CLSI broth microdilution method; settings: isolate 209471, 18 h; method in brief: as §1
[14] = tested on: Klebsiella pneumoniae; assay: Selectivity index, ratio of MIC for against KPC-2 producing Klebsiella pneumoniae isolate 209632 to MIC for against KPC-2 producing Klebsiella pneumoniae isolate 209632 in presence of BPL
[15] = tested on: Pseudomonas aeruginosa; assay: Antibacterial activity against IMP-4 producing Pseudomonas aeruginosa isolate 212886 after 18 hrs by CLSI broth microdilution method; settings: isolate 212886, 18 h
[16] = tested on: Escherichia coli; assay: Selectivity index, ratio of MIC for against extended-spectrum beta-lactamase producing Escherichia coli isolate 209285 to MIC for extended-spectrum beta-lactamase producing Escherichia coli isolate 209285 in presence of BPL
[17] = tested on: Escherichia coli; assay: Antibacterial activity against extended-spectrum beta-lactamase producing Escherichia coli isolate 106342 after 18 hrs by CLSI broth microdilution method; settings: isolate 106342, 18 h
[18] = tested on: Escherichia coli; assay: Selectivity index, ratio of MIC for against Escherichia coli isolate 210737 to MIC for Escherichia coli isolate 210737 in presence of BPL
[19] = tested on: Klebsiella pneumoniae; assay: Selectivity index, ratio of MIC for against KPC-2 producing Klebsiella pneumoniae isolate 212232 to MIC for against KPC-2 producing Klebsiella pneumoniae isolate 212232 in presence of BPL
[20] = tested on: Pseudomonas aeruginosa; assay: Antibacterial activity against IMP-4 producing Pseudomonas aeruginosa isolate 212886 after 18 hrs in presence of BPL by CLSI broth microdilution method; settings: isolate 212886, 18 h; method in brief: as §1
[21] = tested on: Escherichia coli; assay: Antibacterial activity against extended-spectrum beta-lactamase producing Escherichia coli isolate 209285 after 18 hrs in presence of BPL by CLSI broth microdilution method; settings: isolate 209285, 18 h; method in brief: as §1
[22] = tested on: Klebsiella pneumoniae; assay: Selectivity index, ratio of MIC for against KPC-2 producing Klebsiella pneumoniae isolate 212229 to MIC for against KPC-2 producing Klebsiella pneumoniae isolate 212229 in presence of BPL
[23] = tested on: Klebsiella pneumoniae; assay: Antibacterial activity against KPC-2 producing Klebsiella pneumoniae isolate 209735 after 18 hrs by CLSI broth microdilution method; settings: isolate 209735, 18 h
[24] = tested on: Escherichia coli; assay: Antibacterial activity against Escherichia coli isolate 210737 after 18 hrs by CLSI broth microdilution method; settings: isolate 210737, 18 h
[25] = tested on: Klebsiella pneumoniae; assay: Antibacterial activity against KPC-2 producing Klebsiella pneumoniae isolate 209632 after 18 hrs in presence of BPL by CLSI broth microdilution method; settings: isolate 209632, 18 h; method in brief: as §1
[26] = tested on: Pseudomonas aeruginosa; assay: Antibacterial activity against IMP-4 producing Pseudomonas aeruginosa isolate 208247 after 18 hrs by CLSI broth microdilution method; settings: isolate 208247, 18 h
[27] = tested on: Pseudomonas aeruginosa; assay: Selectivity index, ratio of MIC for against IMP-4 producing Pseudomonas aeruginosa isolate 212886 to MIC for against IMP-4 producing Pseudomonas aeruginosa isolate 212886 in presence of BPL
[28] = tested on: Escherichia coli; assay: Selectivity index, ratio of MIC for against extended-spectrum beta-lactamase producing Escherichia coli isolate 106342 to MIC for extended-spectrum beta-lactamase producing Escherichia coli isolate 106342 in presence of BPL
[29] = tested on: Klebsiella pneumoniae; assay: Selectivity index, ratio of MIC for against KPC-2 producing Klebsiella pneumoniae isolate 212423 to MIC for against KPC-2 producing Klebsiella pneumoniae isolate 212423 in presence of BPL
[30] = tested on: Pseudomonas aeruginosa; assay: Selectivity index, ratio of MIC for against IMP-4 producing Pseudomonas aeruginosa isolate 209471 to MIC for against IMP-4 producing Pseudomonas aeruginosa isolate 209471 in presence of BPL
[31] = tested on: Escherichia coli; assay: Antibacterial activity against extended-spectrum beta-lactamase producing Escherichia coli isolate 212648 after 18 hrs by CLSI broth microdilution method; settings: isolate 212648, 18 h
[32] = tested on: Pseudomonas aeruginosa; assay: Antibacterial activity against IMP-4 producing Pseudomonas aeruginosa isolate 207272 after 18 hrs by CLSI broth microdilution method; settings: isolate 207272, 18 h
[33] = tested on: Klebsiella pneumoniae; assay: Selectivity index, ratio of MIC for against KPC-2 producing Klebsiella pneumoniae isolate 209735 to MIC for against KPC-2 producing Klebsiella pneumoniae isolate 209735 in presence of BPL
[34] = tested on: Klebsiella pneumoniae; assay: Antibacterial activity against KPC-2 producing Klebsiella pneumoniae isolate 212423 after 18 hrs in presence of BPL by CLSI broth microdilution method; settings: isolate 212423, 18 h; method in brief: as §1
[35] = tested on: Escherichia coli; assay: Antibacterial activity against Escherichia coli isolate 210737 after 18 hrs in presence of BPL by CLSI broth microdilution method; settings: isolate 210737, 18 h; method in brief: as §1
[36] = tested on: Escherichia coli; assay: Selectivity index, ratio of MIC for against extended-spectrum beta-lactamase producing Escherichia coli isolate 212648 to MIC for extended-spectrum beta-lactamase producing Escherichia coli isolate 212648 in presence of BPL
[37] = tested on: Pseudomonas aeruginosa; assay: Selectivity index, ratio of MIC for against IMP-4 producing Pseudomonas aeruginosa isolate 208247 to MIC for against IMP-4 producing Pseudomonas aeruginosa isolate 208247 in presence of BPL
[38] = tested on: Pseudomonas aeruginosa; assay: Selectivity index, ratio of MIC for against IMP-4 producing Pseudomonas aeruginosa isolate 209321 to MIC for against IMP-4 producing Pseudomonas aeruginosa isolate 209321 in presence of BPL
[39] = tested on: Pseudomonas aeruginosa; assay: Antibacterial activity against IMP-4 producing Pseudomonas aeruginosa isolate 208247 after 18 hrs in presence of BPL by CLSI broth microdilution method; settings: isolate 208247, 18 h; method in brief: as §1
[40] = tested on: Pseudomonas aeruginosa; assay: Antibacterial activity against IMP-4 producing Pseudomonas aeruginosa isolate 209321 after 18 hrs in presence of BPL by CLSI broth microdilution method; settings: isolate 209321, 18 h; method in brief: as §1
[41] = tested on: Pseudomonas aeruginosa; assay: Antibacterial activity against IMP-4 producing Pseudomonas aeruginosa isolate 209321 after 18 hrs by CLSI broth microdilution method; settings: isolate 209321, 18 h
[42] = tested on: Escherichia coli; assay: Antibacterial activity against extended-spectrum beta-lactamase producing Escherichia coli isolate 209285 after 18 hrs by CLSI broth microdilution method; settings: isolate 209285, 18 h
[43] = tested on: Pseudomonas aeruginosa; assay: Antibacterial activity against IMP-4 producing Pseudomonas aeruginosa isolate 209471 after 18 hrs by CLSI broth microdilution method; settings: isolate 209471, 18 h
[44] = tested on: Escherichia coli; assay: Antibacterial activity against extended-spectrum beta-lactamase producing Escherichia coli isolate 212648 after 18 hrs in presence of BPL by CLSI broth microdilution method; settings: isolate 212648, 18 h; method in brief: as §1
[45] = tested on: Escherichia coli; assay: Antibacterial activity against extended-spectrum beta-lactamase producing Escherichia coli isolate 208687 after 18 hrs by CLSI broth microdilution method; settings: isolate 208687, 18 h

MIC [1]: 8 µg/mL
MIC [2]: > 64 µg/mL
MIC [3]: > 64 µg/mL
MIC [4]: 16 µg/mL
MIC [5]: 8 µg/mL
MIC [6]: 2 µg/mL
MIC [7]: > 64 µg/mL
MIC [9]: > 64 µg/mL
MIC [10]: 4 µg/mL
MIC [11]: 4 µg/mL
MIC [13]: 32 µg/mL
MIC [15]: > 64 µg/mL
MIC [17]: 8 µg/mL (≈ 10 µM)
MIC [20]: > 64 µg/mL
MIC [21]: 8 µg/mL
MIC [23]: > 64 µg/mL
MIC [24]: > 64 µg/mL
MIC [25]: 8 µg/mL
MIC [26]: 32 µg/mL (≈ 40 µM)
MIC [31]: 16 µg/mL (≈ 20 µM)
MIC [32]: 32 µg/mL (≈ 40 µM)
MIC [34]: 8 µg/mL
MIC [35]: 64 µg/mL
MIC [39]: 32 µg/mL
MIC [40]: 32 µg/mL
MIC [41]: 64 µg/mL (≈ 80 µM)
MIC [42]: 16 µg/mL (≈ 20 µM)
MIC [43]: 64 µg/mL (≈ 80 µM)
MIC [44]: 16 µg/mL
MIC [45]: 16 µg/mL (≈ 20 µM)
SMILES: CC(C)C(O/N=C(\C(=O)N[C@@H]1C(=O)N(S(=O)(=O)O)[C@@H]1COC(=O)C1CN(C(=O)c2ccc(O)c(O)c2Cl)C1)c1csc(N)n1)c1cc(=O)c(O)cn1O (stereo not given in full)
Selectivity Index [8]: 8
Selectivity Index [12]: 2
Selectivity Index [14]: >8
Selectivity Index [16]: 2
Selectivity Index [18]: 1 - 8
Selectivity Index [19]: >16
Selectivity Index [22]: >8
Selectivity Index [27]: 1 - 2
Selectivity Index [28]: 2
Selectivity Index [29]: >8
Selectivity Index [30]: 2
Selectivity Index [33]: >8
Selectivity Index [36]: 1
Selectivity Index [37]: 1
Selectivity Index [38]: 2
